From ChEMBL document CHEMBL4007469, “Design and synthesis of dalbergin analogues and evaluation of anti-osteoporotic activity” (Bioorg Med Chem Lett, 2017)
The source made the active and inactive calls. The calls are words filed in the database; no cut-off is given here.

Columns and labels:
Mus musculus [1] = test: Osteogenic activity in Balb/c mouse drill-hole fracture model assessed as increase in Runx2 mRNA level at 1 mg/kg, po qd via gavage for 21 days by RT-PCR method
Mus musculus [2] = test: In vivo induction of osteogenesis in Balb/c mouse assessed as bone formation at 0.5 to 1 mg/kg/day, sc over calvarial surface for 5 consecutive days by hematoxylin and eosin staining based fluorescence microscopic method; assay type: functional, organism-based
In short: (§1)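 Three-week-old Balb/c mice (3 per group) injected subcutaneously over the calvarial surface daily for 5 consecutive days at 0.1, 0.5, 1 and 5 mg/kg/day. Calvaria fixed in 4% formaldehyde, paraffin-embedded, H&E-stained; tetracycline and calcein (20 mg/kg each, ip) given for MAR/BFR histomorphometry; calvarial mRNA by RT-PCR. Mean ± SE, three independent experiments, versus untreated.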

Mus musculus [3] = test: Anti-osteoporotic activity in ovariectomized postmenopausal Balb/c mouse model assessed as improvement in micro-artchitectural parameter in vertebrae by measuring trabecular separation at 1 mg/kg, po qd via gavage for 6 weeks by micro CT-scan analysis (reference value: 0.288 +/- 0.021 millimeter); assay type: functional
In short: (§2)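 Female Balb/c mice, 8 weeks old, ovariectomized, 6 weeks osteopenia development, then 1.0 mg/kg/day or gum acacia vehicle by oral gavage once daily for 6 weeks (sham, OVx and treated groups). Bones collected after sacrifice for micro-CT of trabecular microarchitecture (BV/TV, Tb.N, Tb.Th, Tb.Sp, SMI) and biomechanical testing of femur and vertebrae (energy, stiffness); mean ± SE versus OVx.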

Mus musculus [4] = test: Anti-osteoporotic activity in ovariectomized postmenopausal Balb/c mouse model assessed as femur bone breaking strength by measuring stiffness at 1 mg/kg, po qd via gavage for 6 weeks by micro CT-scan analysis (reference value: 34.3 +/- 1.84 N/mm); assay type: functional
In short: as §2

Mus musculus [5] = test: Osteogenic activity in Balb/c mouse drill-hole fracture model assessed as increase in BMP2 mRNA level at 1 mg/kg, po qd via gavage for 21 days by RT-PCR method
Mus musculus [6] = test: In vivo induction of osteogenesis in Balb/c mouse assessed as increase in OCN mRNA level in calvaria at 1 mg/kg/day, sc over calvarial surface for 5 consecutive days by RT-PCR method relative to control; assay type: functional
In short: as §1

Mus musculus [7] = test: Anti-osteoporotic activity in ovariectomized postmenopausal Balb/c mouse model assessed as femur bone breaking strength by measuring energy at 1 mg/kg, po qd via gavage for 6 weeks by micro CT-scan analysis (reference value: 2.6 +/- 0.18 mJ); assay type: functional
In short: as §2

Mus musculus [8] = test: In vivo induction of osteogenesis in Balb/c mouse assessed as increase in bone formation rate in calvaria at 0.1 to 1 mg/kg/day, sc over calvarial surface for 5 consecutive days by fluorochromes tetracycline and calcein labeling based histomorphometric analysis; assay type: functional, organism-based
In short: as §1

Mus musculus [9] = test: Osteogenic activity in Balb/c mouse drill-hole fracture model assessed as structure model index at 1 mg/kg, po qd via gavage for 21 days by micro-CT method (reference value: 2.585 +/- 0.387)
Mus musculus [10] = test: Anti-osteoporotic activity in ovariectomized postmenopausal Balb/c mouse model assessed as bone formation rate at 1 mg/kg, po qd via gavage for 6 weeks by fluorochromes tetracycline and calcein labeling based histomorphometric analysis (reference value: 0.098 +/- 0.01 um3.um2/day); assay type: functional
Mus musculus [11] = test: In vivo induction of osteogenesis in Balb/c mouse assessed as increase in mineral appositional rate in calvaria at 0.1 to 1 mg/kg/day, sc over calvarial surface for 5 consecutive days by fluorochromes tetracycline and calcein labeling based histomorphometric analysis; assay type: functional, organism-based
In short: as §1

Mus musculus [12] = test: In vivo induction of osteogenesis in Balb/c mouse assessed as increase in COL1 mRNA level in calvaria at 1 mg/kg/day, sc over calvarial surface for 5 consecutive days by RT-PCR method relative to control; assay type: functional
In short: as §1

Mus musculus [13] = test: Anti-osteoporotic activity in ovariectomized postmenopausal Balb/c mouse model assessed as increase in Osx gene expression in femur bone at 1 mg/kg, po qd via gavage for 6 weeks by RT-PCR method; assay type: functional, organism-based
In short: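 Eight-week-old female Balb/c mice, ovariectomized and left 6 weeks for osteopenia to develop; groups sham+vehicle, OVx+vehicle, OVx+1.0 mg/kg/day, dosed once daily by oral gavage for 6 weeks in gum acacia/distilled water vehicle. Mice kept at 21°C, 12 h light/dark, chow and water ad libitum. Femoral bone mRNA or serum measured after sacrifice; mean ± SE versus OVx group.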

Mus musculus [14] = test: Osteogenic activity in Balb/c mouse drill-hole fracture model assessed as increase in OCN mRNA level at 1 mg/kg, po qd via gavage for 21 days by RT-PCR method relative to control

In the case of `COc1cc2oc(=O)cc(-c3ccccc3)c2cc1OCCCCCN1CCN(C)CC1`, the Activity (Mus musculus [1]) is reported as “Active”, the Activity (Mus musculus [2]) is reported as “Active” and the Activity (Mus musculus [3]) is reported as 0.167 mm. The Activity (Mus musculus [4]) was 53.55 N/mm, the Activity (Mus musculus [5]) was “Active” and the “fold change (FC)” value (Mus musculus [6]) was 4. For the same molecule, the Activity (Mus musculus [7]) was 4.55 mJ, the Activity (Mus musculus [8]) was “Active” and the Activity_index (Mus musculus [9]) was 0.496. For the same molecule, the Activity (Mus musculus [10]) was 0.163 um3.um2/day, the Activity (Mus musculus [11]) was “Active” and the “fold change (FC)” value (Mus musculus [12]) was 4. For the same molecule, the Activity (Mus musculus [13]) was “Active” and the “fold change (FC)” value (Mus musculus [14]) was 6.
